This is an account of results in ChEMBL document CHEMBL1121537, “Anticoccidial derivatives of 6-azauracil. 3. Synthesis, high activity, and short plasma half-life of 1-phenyl-6-azauracils containing sulfonamide substituents” (J Med Chem, 1980).

Data set [1] is filed under the species Gallus gallus. Briefly: Minimum effective concentration required to prevent formation of detectable lesions in Eimeria tenella infected leghorn cockerels; Value ranges from 60-120. The format is functional. Summed up:
(§1)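 Leghorn cockerels infected with Eimeria tenella, screened by a modified version of a published screening method. The minimum effective concentration, in ppm, is the lowest level that prevents detectable lesions.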

The test system of data set [2] is Eimeria tenella. The data set is described as follows: Minimum effective concentration required to prevent formation of detectable lesions in Eimeria tenella infected leghorn cockerels. It counts as functional. The note with it: read-out: MEC. The gist of the method: as §1
Data set [3] has as its system Eimeria acervulina. The data set is described as follows: The compound was evaluated for the variations in the vulnerability to Eimeria acervulina. The format is functional. The note with it: read-out: MEC.
Data set [4] can be described thus: Half life in plasma of young cockerels. The format is ADME, organism-based, Gallus gallus. The settings on record: male, chicken. The gist of the method:
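Plasma half-life in young cockerels, about 10 days old, determined by a previously described method.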

Data set [5] deals with Eimeria tenella. The data set is described as follows: The compound was evaluated for the variations in the vulnerability to Eimeria tenella. The format is functional. The note with it: read-out: MEC.
Data set [6] concerns Eimeria brunetti. The data set is described as follows: The compound was evaluated for the variations in the vulnerability to Eimeria brunetti. The format is functional. The note with it: read-out: MEC.
For data set [7], the system named is Eimeria necatrix. The data set is described as follows: The compound was evaluated for the variations in the vulnerability to Eimeria necatrix. The format is functional. The settings on record: read-out: MEC.
Data set [8] has as its system Gallus gallus. Briefly: Plasma level measured 3h after oral administration of 4-5 mg/kg body weight in young cockerels. The format is functional, organism-based. The gist of the method:
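Young cockerels, about 10 days old, given 4-5 mg/kg body weight orally; drug level in plasma measured 3 h after dosing, in mcg/mL.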

`CN(Cc1ccccc1)S(=O)(=O)c1ccc(-n2ncc(=O)[nH]c2=O)cc1Cl`: the MEC in data set [1] stood at 60 p.p.m.

Consider `Cc1cc(-n2ncc(=O)[nH]c2=O)cc(C)c1S(=O)(=O)N1CCOCC1`, for which the minimal effective concentration was determined as 15 µg/mL in data set [2]; 50 µg/mL in data set [3]; 15 µg/mL in data set [5]; 30 µg/mL in data set [6]; 15 µg/mL in data set [7]. In addition, the half-life – broadly, how long it takes for the measured level to halve – in data set [4] was 1.5 h. In data set [8], this compound showed a Plasma level of 0.95 µg/mL.
